Legend:
[1] = molecular target: T1, Corticotropin-releasing factor receptor 1 (Homo sapiens, UniProt P34998); assay: Displacement of [125I]-Tyr0-sauvagine from human CRF1 receptor expressed in HEK293T cells after 2 hrs by scintillation counting; type: cell-based, HEK-293T
T1 sequence (P34998 whole entry): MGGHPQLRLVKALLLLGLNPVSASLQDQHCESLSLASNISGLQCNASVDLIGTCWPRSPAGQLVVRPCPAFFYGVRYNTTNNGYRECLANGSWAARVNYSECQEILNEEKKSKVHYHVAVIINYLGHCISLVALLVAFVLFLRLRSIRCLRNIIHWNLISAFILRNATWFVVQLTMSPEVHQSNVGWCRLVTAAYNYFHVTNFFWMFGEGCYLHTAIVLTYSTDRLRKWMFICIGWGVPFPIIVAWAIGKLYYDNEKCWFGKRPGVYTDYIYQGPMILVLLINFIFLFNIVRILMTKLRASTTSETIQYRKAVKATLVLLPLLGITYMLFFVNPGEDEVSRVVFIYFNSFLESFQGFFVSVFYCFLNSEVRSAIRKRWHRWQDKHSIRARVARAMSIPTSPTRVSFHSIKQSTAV

[2] = molecular target: T2, Corticotropin-releasing factor receptor 2 (Homo sapiens) (UniProt Q13324); assay: Displacement of [125I]-antisauvagine-30 from human CRF2 receptor expressed in HEK293T cells at 1 uM after 2 hrs by scintillation counting; type: cell-based; settings: HEK-293T
T2 sequence (whole entry): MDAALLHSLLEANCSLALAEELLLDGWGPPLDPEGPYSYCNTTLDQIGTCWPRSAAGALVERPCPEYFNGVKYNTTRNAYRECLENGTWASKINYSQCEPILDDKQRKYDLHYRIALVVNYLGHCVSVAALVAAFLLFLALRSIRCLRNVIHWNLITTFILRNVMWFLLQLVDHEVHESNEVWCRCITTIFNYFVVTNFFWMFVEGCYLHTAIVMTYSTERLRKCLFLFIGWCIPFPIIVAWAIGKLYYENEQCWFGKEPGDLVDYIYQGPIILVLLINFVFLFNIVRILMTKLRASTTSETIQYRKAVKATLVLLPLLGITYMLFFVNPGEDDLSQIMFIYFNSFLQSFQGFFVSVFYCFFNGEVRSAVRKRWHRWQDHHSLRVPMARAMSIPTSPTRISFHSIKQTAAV
Summary of the method: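 Competition binding at 23 °C on HEK293T cells transfected with human CRF2 receptor. Each ligand tested at 1 μM against the radiotracer [125I]antisauvagine-30. Read-out is mean % displacement of specific radiotracer binding, n = 2.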

[3] = Lipophilicity, logP of the compound at pH 7.4; type: physicochemical; settings: buffer
Summary of the method: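 Octanol/aqueous buffer shake-flask partition at pH 7.4, done on the 18F-labelled radioligands; mean ± SD of n = 4.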

[4] = system: Brain; assay: Drug uptake in cynomolgus monkey brain assessed as whole-brain time-activity curve by MicroPET imaging analysis; type: ADME, tissue-based, Macaca fascicularis; settings: in vivo

SMILES	Ki [1] [nM]	inhibition [2] [%]	other results
CCN(CC)c1cc(C)nc2c1N(CCF)C(=O)CN2c1ccc(C(C)C)cc1Br	7.3		
CCCCN(CC)c1cc(C)nc2c1NC(=O)CN2c1ccc(Cl)cc1Cl	3.4	0.9	
CCCCN(CC)c1cc(C)nc2c1NC(=O)CN2c1ccc(Cl)cc1C	5.4		
CCCCN(CC)c1cc(C)nc2c1N(C)C(=O)CN2c1ccc(Br)cc1Br	2.4		
CCCCN(CC)c1cc(C)nc2c1NC(=O)CN2c1ccc(Br)cc1CC	2.5	2.1	
CCCCN(CC)c1cc(C)nc2c1NC(=O)CN2c1ccc(Br)cc1Br	1.3	9.4	
Cc1cc(N(C)C)c2c(n1)N(c1ccc(C(C)C)cc1Br)CC(=O)N2	180		
Cc1cc(N(C)C)c2c(n1)N(c1ccc(C(C)C)cc1Br)CC(=O)N2C/C=C/CF	14.2		
CCCCN(CC)c1cc(C)nc2c1NC(=O)CN2c1ccc(Cl)cc1Br	2.5		
CCCCN(CC)c1cc(C)nc2c1NC(=O)CN2c1ccc(C)cc1Cl	4.4		
CCN(C)c1cc(C)nc2c1NC(=O)CN2c1ccc(C(C)C)cc1Br	16.4		
Cc1cc(N(C)C)c2c(n1)N(c1ccc(C(C)C)cc1Br)CC(=O)N2CCF	59		
CCCN(CCC)c1cc(C)nc2c1NC(=O)CN2c1ccc(C(C)C)cc1Br	3.1		
Cc1cc(N(C)C)c2c(n1)N(c1ccc(C(C)C)cc1Br)CC(=O)N2CCCC[17F]			logD [3]: 2.19
CCCCN(CC)c1cc(C)nc2c1NC(=O)CN2c1ccc(C(C)(C)C)cc1Br	4.2	-3.8	
CCCCN(CC)c1cc(C)nc2c1NC(=O)CN2c1ccc(C)cc1C	3.9	6.8	
CC[C@H](C)[C@H](NC(=O)[C@@H](NC(=O)[C@H](CC(=O)O)NC(=O)[C@H](CC(C)C)NC(=O)[C@H](CC(C)C)NC(=O)[C@H](CC(C)C)NC(=O)[C@H](CCCN=C(N)N)NC(=O)[C@H](CC(N)=O)NC(=O)[C@H](CC(N)=O)NC(=O)[C@H](C)NC(=O)[C@H](C)NC(=O)[C@H](CCC(N)=O)NC(=O)[C@H](CCC(N)=O)NC(=O)[C@H](CCCCN)NC(=O)[C@H](CCC(=O)O)NC(=O)[C@H](CCCCN)NC(=O)[C@H](CCC(=O)O)NC(=O)[C@H](CCC(N)=O)NC(=O)[C@H](CCCCN)NC(=O)[C@H](CCC(=O)O)NC(=O)[C@@H](NC(=O)[C@H](CCC(=O)O)NC(=O)[C@@H](NC(=O)[C@H](CCSC)NC(=O)[C@H](CCCCN)NC(=O)[C@H](CCCN=C(N)N)NC(=O)[C@H](CC(C)C)NC(=O)[C@H](CC(C)C)NC(=O)[C@H](CCC(=O)O)NC(=O)[C@H](CC(C)C)NC(=O)[C@H](CO)NC(=O)[C@H](CC(C)C)NC(=O)[C@H](CC(=O)O)NC(=O)[C@@H](NC(=O)[C@H](CO)NC(=O)[C@@H](NC(=O)[C@@H]1CCCN1C(=O)[C@@H]1CCCN1C(=O)CNC(=O)[C@@H]1CCC(=O)N1)[C@@H](C)CC)[C@@H](C)CC)[C@@H](C)CC)[C@@H](C)CC)[C@@H](C)O)C(=O)O		100	
Cc1cc(N(C)C)c2c(n1)N(c1ccc(C(C)C)cc1Br)CC(=O)N2CCCCF	21.6		
CCCN(CCC)c1cc(C)nc2c(-c3cnc(N(C)C)cc3C)c(C)nn12		23.8	
CCCCN(CC)c1cc(C)nc2c1NC(=O)CN2c1ccc(Br)cc1Cl	2.7		
CCCCN(CC)c1cc(C)nc2c1NC(=O)CN2c1ccc(OC)cc1C	4	-2.3	
CCCCN(CC)c1cc(C)nc2c1NC(=O)CN2c1ccc(Br)cc1C	4.4	5.9	
CCCCN(CC)c1cc(C)nc2c1NC(=O)CN2c1ccc(C)cc1Br	4.4	5.5	
CCN(C)c1cc(C)nc2c1N(CCCCF)C(=O)CN2c1ccc(C(C)C)cc1Br	13.9		
CCCCN(CC)c1cc(C)nc2c1NC(=O)CN2c1ccc(I)cc1C	3.4		
CCCCN(CC)c1cc(C)nc2c1NC(=O)CN2c1ccc(C(C)C)cc1Br	2.4	0.7	
CCN(C)c1cc(C)nc2c1N(CCCC[17F])C(=O)CN2c1ccc(C(C)C)cc1Br			logD [3]: 2.22; SUV [4]: <= 1
